Experimental data: ChEMBL document CHEMBL1133510, “Synthesis and evaluation of novel steroidal oxime inhibitors of P450 17 (17 alpha-hydroxylase/C17-20-lyase) and 5 alpha-reductase types 1 and 2” (J Med Chem, 2000); call rule not given here

How the values were obtained:
[1] = target: T1, 3-oxo-5-alpha-steroid 4-dehydrogenase 2 (Homo sapiens, UniProt P31213); assay: Inhibition of steroid 5-alpha-reductase type 2 from human BPH tissue at 210 nM testosterone; No inhibition
T1 sequence (P31213 whole entry): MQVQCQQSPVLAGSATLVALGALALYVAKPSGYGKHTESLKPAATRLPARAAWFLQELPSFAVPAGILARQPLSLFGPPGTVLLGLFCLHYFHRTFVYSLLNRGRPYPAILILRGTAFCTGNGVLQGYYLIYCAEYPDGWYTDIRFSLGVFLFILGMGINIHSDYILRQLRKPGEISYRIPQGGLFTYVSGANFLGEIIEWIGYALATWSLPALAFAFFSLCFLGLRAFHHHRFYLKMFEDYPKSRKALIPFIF
Method in brief: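 Enzyme from prostate homogenate of BPH patients, assayed at pH 5.5 with radiolabeled testosterone at 210 nM; product separated by HPLC. IC50 taken as inhibitor concentration giving 50% inhibition; mean of at least two experiments.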

[2] = target: T2, Steroid 17-alpha-hydroxylase/17,20 lyase (Rattus norvegicus, UniProt P11715); assay: Evaluated for the inhibitory activity towards Cytochrome P450 17 rat enzyme using testicular microsome at 25 uM of substrate (progesterone); design: species or system Testis
T2 sequence (P11715 whole entry): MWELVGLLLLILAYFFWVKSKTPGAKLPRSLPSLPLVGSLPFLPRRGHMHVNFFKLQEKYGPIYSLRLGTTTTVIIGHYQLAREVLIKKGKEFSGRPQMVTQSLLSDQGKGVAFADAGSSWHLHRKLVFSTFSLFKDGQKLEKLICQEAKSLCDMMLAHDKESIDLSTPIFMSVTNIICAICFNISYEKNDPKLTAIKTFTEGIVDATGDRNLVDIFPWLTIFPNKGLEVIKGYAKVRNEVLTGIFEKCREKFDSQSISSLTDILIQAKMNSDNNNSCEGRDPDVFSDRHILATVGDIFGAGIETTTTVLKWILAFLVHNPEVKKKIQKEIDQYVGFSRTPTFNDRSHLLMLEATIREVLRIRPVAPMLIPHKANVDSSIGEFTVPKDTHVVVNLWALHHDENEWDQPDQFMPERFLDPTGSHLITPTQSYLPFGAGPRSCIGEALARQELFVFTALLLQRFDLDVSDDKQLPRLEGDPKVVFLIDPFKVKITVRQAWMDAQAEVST
Method in brief: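 Testicular microsomes (human for human enzyme, rat for rat enzyme) incubated with progesterone substrate at 25 µM; product measured by RP-HPLC with UV detection. IC50 = concentration giving 50% inhibition, mean of at least two experiments.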

[3] = target: T3, 3-oxo-5-alpha-steroid 4-dehydrogenase 1 (Homo sapiens, UniProt P18405); assay: Evaluated for the inhibitory activity against human steroid 5-alpha-reductase type I in human DU-145 cell assay at 5 nM of androstenedione; format: cell-based
T3 sequence (P18405 whole entry): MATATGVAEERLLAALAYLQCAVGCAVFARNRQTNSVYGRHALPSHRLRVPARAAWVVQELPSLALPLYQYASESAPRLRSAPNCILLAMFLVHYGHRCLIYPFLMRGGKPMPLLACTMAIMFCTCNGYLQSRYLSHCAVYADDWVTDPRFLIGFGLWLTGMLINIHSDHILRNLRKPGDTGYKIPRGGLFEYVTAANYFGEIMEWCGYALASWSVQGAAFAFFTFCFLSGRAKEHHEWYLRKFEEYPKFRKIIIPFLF
Method in brief: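 Whole human DU-145 cells as source of type 1 enzyme, incubated with radiolabeled androstenedione at 5 nM; HPLC separation of product. IC50 = inhibitor concentration giving 50% inhibition; mean of at least two experiments.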

[4] = target: T4, Steroid 17-alpha-hydroxylase/17,20 lyase (Homo sapiens, UniProt P05093); assay: Evaluated for the inhibitory activity towards Cytochrome P450 17 human enzyme using testicular microsome at 25 uM of substrate (progesterone); design: species or system Testis
T4 sequence (P05093 whole entry): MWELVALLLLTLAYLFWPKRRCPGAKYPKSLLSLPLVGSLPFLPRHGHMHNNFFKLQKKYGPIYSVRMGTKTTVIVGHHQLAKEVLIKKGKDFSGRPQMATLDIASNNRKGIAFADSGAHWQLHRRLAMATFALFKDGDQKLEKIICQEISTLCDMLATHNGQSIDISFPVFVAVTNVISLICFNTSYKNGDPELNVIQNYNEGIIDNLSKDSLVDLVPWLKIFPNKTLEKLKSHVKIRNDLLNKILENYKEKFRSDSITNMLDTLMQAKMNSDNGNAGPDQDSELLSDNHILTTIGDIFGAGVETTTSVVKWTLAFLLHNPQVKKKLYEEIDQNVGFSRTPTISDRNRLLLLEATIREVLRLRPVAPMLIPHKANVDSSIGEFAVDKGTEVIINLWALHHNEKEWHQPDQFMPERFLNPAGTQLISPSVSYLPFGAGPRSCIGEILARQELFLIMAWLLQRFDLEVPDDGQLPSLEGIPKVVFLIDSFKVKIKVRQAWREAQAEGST

Structure (SMILES): C/C(=N/O)C1=CC=C2C3CCC4=CC(=O)CCC4(C)C3CCC12C (centres undefined)
- IC50 [1]: Not Active
- IC50 [2]: > 125 µM
- IC50 [3]: > 10 µM
- IC50 [4]: 0.2 µM
